Data from article PMC6624389 (British Journal of Clinical Pharmacology, 2019).
Values belong to the molecule of their own block, whether it stands above or below them.

What was measured:
T2DM patients [1] = conditions: T2DM patients with mean FPG 8–9 mmol/L (144–162 mg/dL); cited from earlier work
[2] = test system: T2DM patients with moderate renal impairment; conditions: cited from earlier work
[3] = test system: Japanese healthy subjects and patients with T2DM; conditions: phase I and clinical pharmacology studies; cited from earlier work
[4] = test system: Japanese patients with T2DM; conditions: once daily 50 mg for 16 weeks; cited from earlier work
T2DM patients [5] = conditions: once daily 12.5, 25, 50 and 100 mg, 12 weeks; cited from earlier work
[6] = cited from earlier work
[7] = test system: Japanese healthy subjects and patients with T2DM; experiment: Phase I and clinical pharmacology studies; type: in vivo, human
In short: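 Oral dosing in three studies. Healthy subjects received single fasted doses of 1–300 mg, or 20–100 mg daily after a standardized meal. T2DM patients received 50 or 100 mg daily for 14 days. A single 50 mg dose was given to T2DM patients grouped by eGFR. Urine was collected for 24 h predose and in postdose intervals, and UGE24h was calculated. Pooled data from 137 subjects were plotted against FPG and AUC24h.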

[8] = test system: Japanese healthy subjects and patients with T2DM; experiment: PK/PD maximum effect; type: in vivo, human
In short: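 Emax model fitted in NONMEM (FOCE with interaction) to pooled healthy-subject and T2DM data from three studies. AUC24h came from noncompartmental analysis, and UGE24h was taken over matching intervals. Emax was modelled as dependent on FAC (FPG × GFR) up to a threshold of 18 000 and constant above it. There was no interindividual variability, and residual error was additive plus proportional. Covariates were added stepwise (P < .05) and removed backward (P < .001), and the model was bootstrapped.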

[9] = Simulation of steady-state AUC24h using post-hoc CL/F from the final PopPK model; set-up: species or system human
In short: (§1)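 Steady state was simulated for 887 Japanese T2DM patients at 12.5, 25, 50 and 100 mg once daily. AUC24h came from individual post-hoc CL/F of the final PopPK model, and ΔUGE24h came from the final PK/PD model. The 50 mg regimen was also summarized by eGFR class (≥90, 60 to <90, 30 to <60 mL/min/1.73 m2). Results are given as median and 2.5th–97.5th percentiles.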

[10] = cited from earlier work; remark: listed apart in the source
[11] = test system: Japanese patients with T2DM; experiment: Simulation of steady-state ΔUGE24h by the final PK/PD model; set-up: species or system human; conditions: 50 mg once daily
In short: as §1

[12] = cited from earlier work; remark: listed apart in the source
Population PK model = type: in vivo, human
In short: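 The prior model was built from 534 plasma concentrations in 43 T2DM patients sampled serially after oral dosing. It was a 2-compartment model with first-order absorption (ADVAN4/TRANS4), log-normal interindividual variability and proportional residual error, fitted by FOCE with interaction. It served via $PRIOR to fit trough concentrations from four later studies. Covariates on CL/F were tested stepwise. Plasma drug was measured by LC–MS/MS (LLOQ 1 ng/mL).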

Compound: OC[C@H]1O[C@@H](c2ccc(Cl)c(Cc3ccc(O[C@H]4CCOC4)cc3)c2)[C@H](O)[C@@H](O)[C@@H]1O [empagliflozin]
Emax (T2DM patients [1]): 120 g/24 h

higher exposure in moderate renal impairment patients with T2DM ([9]; descriptive comparison of assessed AUC and simulation by final PopPK model): about 20%
change in exposure caused by covariates other than GFR (BSA, TPRO, TBIL) ([9]; final PopPK model): ≤ 10%
increase in AUC24h, moderate renal impairment compared to normal renal function ([9]; simulation, 50 mg once daily, T2DM patients): 1.17 fold
Interindividual variability of CL/F (Population PK model; base model, before covariates): 26.8%
Interindividual variability ω^2: CL (Population PK model; final PopPK model): 0.0533
Vd/F (Population PK model; human, plasma, oral): 39.4 L
first order absorption rate constant Ka (Population PK model; population mean, T2DM patients): 6.38 h⁻¹
oral clearance CL/F (Population PK model; population mean, T2DM patients): 9.47 L/h
Compound: OC[C@H]1O[C@@H](c2ccc(F)c(Cc3cc4ccccc4s3)c2)[C@H](O)[C@@H](O)[C@@H]1O [ipragliflozin]
antidiabetic effect [2]: weaker antidiabetic effect
exposure versus dose [3]: increase dose‐dependently
tolerability [3]: consistently well tolerated
urinary glucose excretion (UGE) versus dose [3]: increase dose‐dependently
decreasing FPG and HbA1c levels versus placebo [4]: superior to a placebo
tolerability [4]: well tolerated
fasting plasma glucose (FPG) and HbA1c levels (T2DM patients [5]): dose‐dependent decreases
urinary excretion ratio of unchanged ipragliflozin [6]: approximately 1%
effects on UGE at low doses ([7]; 1 and 3 mg single dose, healthy subjects, Study A): no significant effects
UGE after single and multiple doses ([7]; healthy subjects and T2DM patients, exploratory assessment): dose‐dependent increase
glucose excretion effect versus dose ([8]; above 50 mg daily dose, suggested by PK/PD model): almost reaches the maximum level
Emax of ΔUGE24h: FAC > 18 000 ([8]; population mean, constant above FAC threshold): 107 g/24 h
Emax of ΔUGE24h: FAC ≤ 18 000 ([8]; population mean, reference FPG 100 mg/dL and GFR 90 mL/min): 72.3 g/24 h
protein binding ex vivo [10]: ~ 96%
change in ΔUGE24h, moderate renal impairment compared to normal renal function [11]: 0.76 fold
oral bioavailability [12]: > 90%
